# Data taken from publication PMC6120582 (Science (New York, N.Y.), 2018).
# Experiments:
# [1] = molecular target: eIF2 (Homo sapiens, UniProt P41091); assay: GDP unloading assay, displacement of Bodipy-GDP; type: binding; details: 1000-fold excess of unlabelled GDP; exchange catalysed by eIF2B
# [2] = molecular target: eIF2B(αβγδε)2 (Homo sapiens, UniProt P49770+Q9UI10, Q9UI10:L179A); assay: GEF assay, unloading of Bodipy-GDP from eIF2; type: biochemical; details: assembled eIF2B(βγδε) and eIF2B(α2); activator
# Sequence of eIF2B(αβγδε)2 (Homo sapiens, UniProt P49770+Q9UI10, Q9UI10:L179A) (P49770 whole entry): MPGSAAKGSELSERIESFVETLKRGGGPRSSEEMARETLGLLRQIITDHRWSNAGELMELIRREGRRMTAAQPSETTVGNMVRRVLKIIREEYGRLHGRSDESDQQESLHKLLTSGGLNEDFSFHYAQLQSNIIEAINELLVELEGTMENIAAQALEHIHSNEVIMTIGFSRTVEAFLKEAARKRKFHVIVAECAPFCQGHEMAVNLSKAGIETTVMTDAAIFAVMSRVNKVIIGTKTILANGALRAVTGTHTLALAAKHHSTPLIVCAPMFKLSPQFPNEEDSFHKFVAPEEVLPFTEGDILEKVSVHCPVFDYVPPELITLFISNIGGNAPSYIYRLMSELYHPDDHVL
# Sequence of eIF2B(αβγδε)2 (Homo sapiens, UniProt P49770+Q9UI10, Q9UI10:L179A) (Q9UI10 whole entry L179A): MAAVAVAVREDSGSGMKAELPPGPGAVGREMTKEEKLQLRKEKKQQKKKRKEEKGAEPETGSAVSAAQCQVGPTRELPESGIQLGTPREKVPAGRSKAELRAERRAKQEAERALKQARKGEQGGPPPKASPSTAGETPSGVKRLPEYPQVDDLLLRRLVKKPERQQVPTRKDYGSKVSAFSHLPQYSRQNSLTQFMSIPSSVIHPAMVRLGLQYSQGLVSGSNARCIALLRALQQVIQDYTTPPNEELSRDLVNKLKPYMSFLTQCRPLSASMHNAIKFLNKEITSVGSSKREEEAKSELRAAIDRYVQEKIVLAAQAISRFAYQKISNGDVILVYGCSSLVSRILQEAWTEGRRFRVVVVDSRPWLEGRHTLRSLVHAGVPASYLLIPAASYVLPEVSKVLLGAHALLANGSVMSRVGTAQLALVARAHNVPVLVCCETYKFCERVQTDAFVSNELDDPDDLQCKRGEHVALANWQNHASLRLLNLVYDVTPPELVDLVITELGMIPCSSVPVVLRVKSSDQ
# Sequence of eIF2B(αβγδε)2 (Homo sapiens, UniProt P49770+Q9UI10, Q9UI10:L179A) (Q14232 whole entry partner): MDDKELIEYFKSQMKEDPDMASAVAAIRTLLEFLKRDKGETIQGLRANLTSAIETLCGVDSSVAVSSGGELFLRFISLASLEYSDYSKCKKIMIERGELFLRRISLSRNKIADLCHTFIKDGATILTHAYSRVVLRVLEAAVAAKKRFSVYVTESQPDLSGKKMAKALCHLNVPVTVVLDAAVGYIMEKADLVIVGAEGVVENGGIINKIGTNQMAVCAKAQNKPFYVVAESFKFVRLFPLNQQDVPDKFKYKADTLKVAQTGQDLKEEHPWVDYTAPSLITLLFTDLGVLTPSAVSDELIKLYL
# Sequence of eIF2B(αβγδε)2 (Homo sapiens, UniProt P49770+Q9UI10, Q9UI10:L179A) (Q9NR50 whole entry partner): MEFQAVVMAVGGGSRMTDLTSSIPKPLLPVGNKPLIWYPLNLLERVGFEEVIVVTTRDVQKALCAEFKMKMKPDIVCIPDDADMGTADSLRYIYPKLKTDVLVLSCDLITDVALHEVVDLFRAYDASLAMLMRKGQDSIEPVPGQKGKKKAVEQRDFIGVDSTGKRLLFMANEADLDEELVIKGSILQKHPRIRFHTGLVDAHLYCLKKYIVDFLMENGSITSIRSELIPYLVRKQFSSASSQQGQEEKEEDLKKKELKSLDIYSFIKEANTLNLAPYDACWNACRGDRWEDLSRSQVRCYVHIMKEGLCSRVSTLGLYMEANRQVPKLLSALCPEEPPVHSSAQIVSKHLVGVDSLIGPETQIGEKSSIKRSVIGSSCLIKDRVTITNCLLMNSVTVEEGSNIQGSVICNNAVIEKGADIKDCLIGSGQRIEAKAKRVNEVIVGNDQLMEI
# Sequence of eIF2B(αβγδε)2 (Homo sapiens, UniProt P49770+Q9UI10, Q9UI10:L179A) (Q13144 2-721 partner): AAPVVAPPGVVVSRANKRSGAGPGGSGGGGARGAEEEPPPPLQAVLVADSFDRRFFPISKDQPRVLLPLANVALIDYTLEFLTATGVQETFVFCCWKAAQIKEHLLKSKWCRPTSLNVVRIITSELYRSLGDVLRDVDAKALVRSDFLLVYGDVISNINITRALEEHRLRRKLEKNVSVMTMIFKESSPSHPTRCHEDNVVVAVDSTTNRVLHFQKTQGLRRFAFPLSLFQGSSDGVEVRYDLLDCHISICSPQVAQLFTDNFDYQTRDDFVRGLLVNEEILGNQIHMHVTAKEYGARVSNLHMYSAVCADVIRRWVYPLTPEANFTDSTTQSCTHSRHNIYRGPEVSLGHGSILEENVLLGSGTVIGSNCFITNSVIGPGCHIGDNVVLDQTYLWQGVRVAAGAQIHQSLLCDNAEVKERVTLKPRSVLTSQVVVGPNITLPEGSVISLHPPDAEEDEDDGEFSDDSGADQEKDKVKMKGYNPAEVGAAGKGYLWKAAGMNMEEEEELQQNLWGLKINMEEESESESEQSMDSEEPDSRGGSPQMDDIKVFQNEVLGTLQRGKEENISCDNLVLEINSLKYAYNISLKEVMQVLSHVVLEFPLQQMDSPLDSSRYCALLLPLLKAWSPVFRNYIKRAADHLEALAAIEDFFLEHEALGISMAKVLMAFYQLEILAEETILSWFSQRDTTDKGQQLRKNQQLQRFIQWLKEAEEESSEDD
# Outline: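 Human eIF2B subunits were co-expressed in E. coli from three plasmids, and the βγδε (δL179A) and α2 subcomplexes were purified separately and combined. The substrate was non-phosphorylated human eIF2 from gcn2Δ S. cerevisiae, loaded with Bodipy-GDP. A 1000-fold excess of unlabeled GDP was added as a chase, and the fluorescence decrease was followed with and without test compound. kobs came from a single-exponential fit.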
# [3] = molecular target: eIF2B(αβγδε)2 (Homo sapiens, UniProt P49770+Q9UI10, P49770:H188A); assay: decamer stability, sucrose gradient velocity sedimentation; type: binding; details: 500 nM ISRIB, 400 mM salt
# Sequence of eIF2B(αβγδε)2 (Homo sapiens, UniProt P49770+Q9UI10, P49770:H188A) (P49770 whole entry H188A): as the sequence (P49770 whole entry) above, with H188A counted along it
# Sequence of eIF2B(αβγδε)2 (Homo sapiens, UniProt P49770+Q9UI10, P49770:H188A) (Q9UI10 whole entry): as the sequence (Q9UI10 whole entry L179A) above, with A179L counted along it
# Sequence of eIF2B(αβγδε)2 (Homo sapiens, UniProt P49770+Q9UI10, P49770:H188A) (Q14232 whole entry partner): as the sequence (Q14232 whole entry partner) above
# Sequence of eIF2B(αβγδε)2 (Homo sapiens, UniProt P49770+Q9UI10, P49770:H188A) (Q9NR50 whole entry partner): as the sequence (Q9NR50 whole entry partner) above
# Sequence of eIF2B(αβγδε)2 (Homo sapiens, UniProt P49770+Q9UI10, P49770:H188A) (Q13144 2-721 partner): as the sequence (Q13144 2-721 partner) above
# Sequence of eIF2 (P41091 2-472): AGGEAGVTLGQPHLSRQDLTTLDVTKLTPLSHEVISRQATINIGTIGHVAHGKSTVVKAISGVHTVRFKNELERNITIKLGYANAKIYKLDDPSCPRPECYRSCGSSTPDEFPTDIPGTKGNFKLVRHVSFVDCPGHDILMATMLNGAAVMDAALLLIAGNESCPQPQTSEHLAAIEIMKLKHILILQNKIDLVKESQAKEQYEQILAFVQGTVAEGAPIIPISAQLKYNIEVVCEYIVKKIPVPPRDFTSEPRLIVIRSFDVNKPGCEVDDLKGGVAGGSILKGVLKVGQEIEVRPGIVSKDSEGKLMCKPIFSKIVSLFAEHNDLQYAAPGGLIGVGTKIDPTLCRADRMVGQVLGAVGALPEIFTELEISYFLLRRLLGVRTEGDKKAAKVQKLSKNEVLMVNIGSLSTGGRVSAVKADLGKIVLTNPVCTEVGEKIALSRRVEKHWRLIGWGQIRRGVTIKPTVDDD
# Sequence of eIF2 (P05198 whole entry partner): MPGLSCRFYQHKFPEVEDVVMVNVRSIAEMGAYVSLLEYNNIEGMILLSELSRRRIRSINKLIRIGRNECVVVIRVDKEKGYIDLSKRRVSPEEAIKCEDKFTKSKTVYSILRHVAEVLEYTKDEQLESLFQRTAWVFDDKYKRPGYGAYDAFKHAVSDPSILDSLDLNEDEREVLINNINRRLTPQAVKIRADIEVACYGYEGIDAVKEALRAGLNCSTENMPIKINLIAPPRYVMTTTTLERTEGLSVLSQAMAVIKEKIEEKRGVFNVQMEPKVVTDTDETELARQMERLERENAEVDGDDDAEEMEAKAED
# Sequence of eIF2 (P20042 2-333 partner): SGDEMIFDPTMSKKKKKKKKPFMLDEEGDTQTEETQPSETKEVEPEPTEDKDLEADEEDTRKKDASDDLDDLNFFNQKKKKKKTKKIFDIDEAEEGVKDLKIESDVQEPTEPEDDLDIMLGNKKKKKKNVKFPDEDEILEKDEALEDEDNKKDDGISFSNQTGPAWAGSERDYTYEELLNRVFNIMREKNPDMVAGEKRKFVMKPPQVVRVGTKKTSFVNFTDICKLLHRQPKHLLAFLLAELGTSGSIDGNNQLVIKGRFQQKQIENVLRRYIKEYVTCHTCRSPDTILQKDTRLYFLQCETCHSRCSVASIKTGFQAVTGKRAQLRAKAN
smiles,measurement,setting,value
Nc1nc2c(ncn2[C@@H]2O[C@H](COP(=O)(O)OP(=O)(O)O)[C@@H](O)[C@H]2O)c(=O)[nH]1 [GDP],"GDP unloading assay, displacement of Bodipy-GDP",[1],we added fluorescent Bodipy-GDP to GDP-bound eIF2
"C[C@@H](Oc1ccc(Cl)cc1)C(=O)N[C@H]1CC[C@H](NC(=O)[C@@H](C)Oc2ccc(Cl)cc2)CC1 [ISRIB-A19(R,R)]",fold activation of GEF activity (kobs),[2],~ 3 fold
O=C(COc1ccc(Cl)cc1)N[C@H]1CC[C@H](NC(=O)COc2ccc(Cl)cc2)CC1 [ISRIB],decamer stabilization (inactive: none seen),[3],ISRIB did not stabilize eIF2B(βH188A) decamers
